Reference: ChEMBL document CHEMBL2417509, “Synthesis and biological evaluation of prodigiosene conjugates of porphyrin, estrone and 4-hydroxytamoxifen” (2013)

Experiments:
Type in all cases: functional
DU-145 = experiment: Cytotoxicity against human DU145 cells after 2 days by sulforhodamine B assay; details: DU-145, 48 h
In short: (§1)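 NCI60 multi-dose screen, 59 human tumour lines available. Cells exposed to compound across a 5-log mol/L concentration range for 2 days, then fixed and stained with sulphorhodamine B, optical density read. Growth inhibition calculated against time-zero control and untreated cells. GI50 derived from the dose series, average of two replicates.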

CAKI-1 = experiment: Cytotoxicity against human CAKI-1 cells after 2 days by sulforhodamine B assay; details: CAKI-1, 48 h; in short: as §1
SK-MEL-2 = experiment: Cytotoxicity against human SK-MEL-2 cells after 2 days by sulforhodamine B assay; details: SK-MEL-2, 48 h; in short: as §1
HOP-62 = experiment: Cytotoxicity against human HOP62 cells after 2 days by sulforhodamine B assay; details: HOP-62, 48 h; in short: as §1
OVCAR-5 = experiment: Cytotoxicity against human OVCAR5 cells after 2 days by sulforhodamine B assay; details: OVCAR-5, 48 h; in short: as §1
SN12C = experiment: Cytotoxicity against human SN12C cells after 2 days by sulforhodamine B assay; details: 48 h; in short: as §1
[1] = Cytotoxicity against human Hs578T cells after 2 days by sulforhodamine B assay; details: Hs-578T, 48 h; in short: as §1
OVCAR-4 = experiment: Cytotoxicity against human OVCAR4 cells after 2 days by sulforhodamine B assay; details: OVCAR-4, 48 h; in short: as §1
PC-3 = experiment: Cytotoxicity against human PC3 cells after 2 days by sulforhodamine B assay; details: PC-3, 48 h; in short: as §1
OVCAR-8 = experiment: Cytotoxicity against human OVCAR8 cells after 2 days by sulforhodamine B assay; details: OVCAR-8, 48 h; in short: as §1
KM12 = experiment: Cytotoxicity against human KM12 cells after 2 days by sulforhodamine B assay; details: KM12, 48 h; in short: as §1
SF-295 = experiment: Cytotoxicity against human SF295 cells after 2 days by sulforhodamine B assay; details: SF-295, 48 h; in short: as §1
HCT-116 = experiment: Cytotoxicity against human HCT116 cells after 2 days by sulforhodamine B assay; details: HCT-116, 48 h; in short: as §1
ACHN = experiment: Cytotoxicity against human ACHN cells after 2 days by sulforhodamine B assay; details: 48 h; in short: as §1
COLO 205 = experiment: Cytotoxicity against human COLO205 cells after 2 days by sulforhodamine B assay; details: COLO 205, 48 h; in short: as §1
TK-10 = experiment: Cytotoxicity against human TK10 cells after 2 days by sulforhodamine B assay; details: TK-10, 48 h
In short: (§2)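 NCI DTP NCI60 multi-dose screen (59 human tumour lines available). Cells exposed to compound over a 5-log mol/L concentration range for 2 days, then fixed and stained with sulphorhodamine B, with optical density read. Growth inhibition calculated relative to time-zero cells and untreated cells, giving GI50 (half-maximal growth inhibition concentration). Average of two replicates.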

UO-31 = experiment: Cytotoxicity against human UO31 cells after 2 days by sulforhodamine B assay; details: UO-31, 48 h; in short: as §2
A549 = experiment: Cytotoxicity against human A549/ATCC cells after 2 days by sulforhodamine B assay; details: A549, 48 h; in short: as §1
SW-620 = experiment: Cytotoxicity against human SW620 cells after 2 days by sulforhodamine B assay; details: SW-620, 48 h; in short: as §2
Malme-3M = experiment: Cytotoxicity against human MALME-3M cells after 2 days by sulforhodamine B assay; details: 48 h; in short: as §1
NCI-H226 = experiment: Cytotoxicity against human NCI-H226 cells after 2 days by sulforhodamine B assay; details: NCI-H226, 48 h; in short: as §1
NCI-H460 = experiment: Cytotoxicity against human NCI-H460 cells after 2 days by sulforhodamine B assay; details: NCI-H460, 48 h; in short: as §1
CCRF-CEM = experiment: Cytotoxicity against human CCRF-CEM cells after 2 days by sulforhodamine B assay; details: 48 h; in short: as §1
OVCAR-3 = experiment: Cytotoxicity against human OVCAR3 cells after 2 days by sulforhodamine B assay; details: OVCAR-3, 48 h; in short: as §1
K562 = experiment: Cytotoxicity against human K562 cells after 2 days by sulforhodamine B assay; details: K562, 48 h; in short: as §1
SF-539 = experiment: Cytotoxicity against human SF539 cells after 2 days by sulforhodamine B assay; details: SF-539, 48 h; in short: as §1
SR = experiment: Cytotoxicity against human SR cells after 2 days by sulforhodamine B assay; details: 48 h; in short: as §2
HCT-15 = experiment: Cytotoxicity against human HCT15 cells after 2 days by sulforhodamine B assay; details: HCT-15, 48 h; in short: as §1
UACC-257 = experiment: Cytotoxicity against human UACC257 cells after 2 days by sulforhodamine B assay; details: UACC-257, 48 h; in short: as §2
MCF7 = experiment: Cytotoxicity against human MCF7 cells after 2 days by sulforhodamine B assay; details: MCF7, 48 h; in short: as §1
MDA-MB-435 = experiment: Cytotoxicity against human MDA-MB-435 cells after 2 days by sulforhodamine B assay; details: MDA-MB-435, 48 h; in short: as §1
[2] = read-out: LC50 (the source's name)

## COc1cc(-c2ccc[nH]2)[nH]c1/C=C1\N=C(C)C(C(=O)CCC(=O)Oc2ccc3c(c2)CC[C@@H]2[C@@H]3CC[C@]3(C)C(=O)CC[C@@H]23)=C1C
DU-145
  GI50: 1.96 µM
  LC50 (concentration killing 50% of starting cells): > 100 µM
  TGI: > 100 µM
CAKI-1
  GI50: 9.05 µM
  LC50 (concentration killing 50% of the cells present at time zero): > 100 µM
  TGI: > 100 µM
SK-MEL-2
  GI50: 15.6 µM
  LC50: > 100 µM
  TGI: 58.8 µM
HOP-62
  GI50: 18.3 µM
  TGI: 65.9 µM
HOP-62; [2]
  CC50: > 100 µM
OVCAR-5
  GI50: 9.64 µM
  LC50: > 100 µM
  TGI: > 100 µM
SN12C
  GI50: 5.21 µM
  TGI: > 100 µM
SN12C; [2]
  CC50: > 100 µM
[1]
  GI50: 14.2 µM
  TGI: > 100 µM
[1]; [2]
  CC50: > 100 µM
OVCAR-4
  GI50: 20.9 µM
  LC50 (concentration killing 50% of cells): > 100 µM
  TGI: > 100 µM
PC-3
  GI50: 7.45 µM
  LC50 (concentration killing 50% of cells): > 100 µM
  TGI: > 100 µM
OVCAR-8
  GI50: 8.36 µM
  LC50: > 100 µM
  TGI: > 100 µM
KM12
  GI50: 6.25 µM
  LC50: > 100 µM
  TGI: > 100 µM
SF-295
  GI50: 21.4 µM
  LC50: > 100 µM
  TGI: 85.4 µM
HCT-116
  GI50: 0.8 µM
  LC50 (concentration killing 50% of cells vs time zero): > 100 µM
  TGI: > 100 µM
ACHN
  GI50: 5.83 µM
  LC50 (concentration killing 50% of cells): > 100 µM
  TGI: > 100 µM
COLO 205
  GI50: 21.6 µM
  LC50 (concentration killing 50% of cells): > 100 µM
  TGI: > 100 µM
TK-10
  GI50: 27.8 µM
  LC50: > 100 µM
  TGI: > 100 µM
UO-31
  GI50: 4.15 µM
  LC50: > 100 µM
  TGI: 31 µM
A549
  GI50: 2.68 µM
  LC50 (concentration giving 50% net cell kill): > 100 µM
  TGI: > 100 µM
SW-620
  GI50: 0.77 µM
  LC50 (concentration killing 50% of cells): > 100 µM
  TGI: > 100 µM
Malme-3M
  GI50: 29 µM
  LC50: > 100 µM
  TGI: > 100 µM
NCI-H226
  GI50: 11.1 µM
  LC50: > 100 µM
  TGI: > 100 µM
NCI-H460
  GI50: 3.09 µM
  LC50: > 100 µM
  TGI: > 100 µM
CCRF-CEM
  GI50: 0.54 µM
  TGI: > 100 µM
CCRF-CEM; [2]
  CC50: > 100 µM
OVCAR-3
  GI50: 17.6 µM
  LC50: > 100 µM
  TGI: > 100 µM
K562
  GI50: 4.23 µM
  LC50 (concentration killing 50% of cells): > 100 µM
  TGI: > 100 µM
SF-539
  GI50: 15.5 µM
  LC50: > 100 µM
  TGI: > 100 µM
SR
  GI50: 0.72 µM
  LC50 (concentration giving 50% net cell kill): > 100 µM
  TGI: > 100 µM
HCT-15
  GI50: 2.6 µM
  LC50: > 100 µM
  TGI: > 100 µM
UACC-257
  GI50: 97.6 µM
  TGI: > 100 µM
UACC-257; [2]
  CC50: > 100 µM
MCF7
  GI50: 1.91 µM
  LC50 (concentration giving 50% net cell kill): > 100 µM
  TGI: > 100 µM
MDA-MB-435
  GI50: 7.68 µM
  TGI: > 100 µM
MDA-MB-435; [2]
  CC50: > 100 µM
